The text below walks through data of ChEMBL document CHEMBL1149185, “Uncharged AZT and D4T derivatives of phosphonoformic and phosphonoacetic acids as anti-HIV pronucleosides” (J Med Chem, 2004).

The structures appear in SMILES notation.

In data set [1] the test system is MT4. Nature of the data set: 90% inhibition of HIV replication in MT-4 cells. It is filed as functional, Homo sapiens. The procedure, abridged: (§1)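 HIV-1-infected MT-4 cells (MOI 0.2-0.5; cells at 2 × 10^6 cells/mL, viability >90%) in RPMI-1640 with 10% FBS, L-glutamine, gentamycin and lincomycin. Cultured 3 days with compound at 0.001-100 µg/mL, triplicate per dose. Replication measured as p24 antigen by immunoassay.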

A short description of data set [2]: Half life for hydrolysis of compound in phosphate buffer of pH 7.2 at 20 degree C. The format is ADME.
For data set [3], the system named is MT4. Nature of the data set: Ratio of CD50 to ID50 was determined. It is filed as functional, Homo sapiens.
Data set [4] relates to MT4. Nature of the data set: 50% inhibition of HIV replication in MT-4 cells. The format is functional. The settings on record: Homo sapiens, read-out: ID50 (the source's name). In short, it runs like this: as §1
For data set [5], the system named is MT4. Nature of the data set: 50% inhibition of MT-4 cell proliferation. The format is functional. The conditions noted are these: Homo sapiens, read-out: CD50 (the source's name). The procedure, abridged: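 MT-4 cells in RPMI-1640 with 10% FBS, cultured 3 days with compound at 0.001-200 µg/mL, triplicate per dose. Cell concentration and viability measured by trypan blue dye exclusion, and CD50 calculated.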

Data set [6] is described as follows: Half life for the hydrolysis of compound in human blood serum. It is filed as ADME, cell-free, Plasma.

The half-life is the time in which the quantity being followed falls by half. Consider `CCOC(=O)CP(=O)(OCC1OC(n2cc(C)c(=O)[nH]c2=O)CC1N=[N+]=[N-])OC1CCCCC1` (stereo not drawn), for which the ID90 with MT4 [1] amounted to 1.4 µM. Moreover, in data set [2], the half-life is more than 8 h. In addition, the IS in the data set with MT4 [3] was determined as 700. Moreover, the IC50 in the data set on MT4 [4] is 0.4 µM. Moreover, in the data set with MT4 [5], the CC50 worked out at 280 µM.
`CCOP(=O)(OCC1OC(n2cc(C)c(=O)[nH]c2=O)CC1N=[N+]=[N-])C(N)=O` (stereo not drawn): in the data set with MT4 [1], the ID90 came to 0.019 µM. The values for the half-life in data set [2] and in data set [6] were 2.5 h and 0.117 h, respectively. Besides, the IS in the data set with MT4 [3] amounted to 124300. In the data set on MT4 [4], the IC50 turned out to be 0.002 µM. Moreover, in the data set on MT4 [5], the CC50 is 249 µM.
For `Cc1cn([C@H]2C=C[C@@H](CO)O2)c(=O)[nH]c1=O` [STAVUDINE], the ID90 in the data set on MT4 [1] turned out to be 23.8 µM. In addition, in the data set on MT4 [3], the IS is listed as 1308. Moreover, the IC50 with MT4 [4] was 0.24 µM.
In the data set on MT4 [1], `CCOC(=O)P(=O)(OCC)OCC1OC(n2cc(C)c(=O)[nH]c2=O)CC1N=[N+]=[N-]` (stereo not drawn) returned an ID90 of 0.016 µM. In data set [2], this molecule registered a half-life of 0.167 h. For the same molecule, the IS in the data set with MT4 [3] turned out to be 16338. In the data set with MT4 [4], the IC50 was 0.0071 µM. The CC50 in the data set with MT4 [5] was 116 µM.
Molecule `CCOP(=O)(OCC1OC(n2cc(C)c(=O)[nH]c2=O)CC1N=[N+]=[N-])C(=O)NCCc1ccccc1` (stereo not drawn) showed a half-life in data set [2] of 10 h. In the data set on MT4 [3], the IS is on record as 19711. In the data set on MT4 [4], the IC50 is 0.009 µM. For the same molecule, the CC50 in the data set on MT4 [5] amounted to 177 µM.
For the molecule `CCOP(=O)(CC(N)=O)OCC1OC(n2cc(C)c(=O)[nH]c2=O)CC1N=[N+]=[N-]` (stereo not drawn), the ID90 in the data set with MT4 [1] amounted to 1.68 µM. This molecule displayed a half-life in data set [2] of more than 20 h. Further, the IS in the data set on MT4 [3] came out at 1573. In the data set on MT4 [4], the IC50 is 0.29 µM. For the same molecule, in the data set with MT4 [5], the CC50 came out at 456 µM.
`CCOC(=O)CP(=O)(OCC)OCC1C=CC(n2cc(C)c(=O)[nH]c2=O)O1` (stereo not drawn) displayed a half-life in data set [2] of more than 8 h. In the data set with MT4 [3], the IS is on record as less than 13. In addition, the IC50 with MT4 [4] is more than 10 µM. Moreover, the CC50 in the data set with MT4 [5] was 136 µM.
For the molecule `CCOP(=O)(OCC1OC(n2cc(C)c(=O)[nH]c2=O)CC1N=[N+]=[N-])C(=O)NC` (stereo not drawn), the ID90 in the data set on MT4 [1] stood at 0.0072 µM. In data set [2], the half-life was 6 h. In the data set on MT4 [3], the IS turned out to be 470416. Besides, the IC50 in the data set with MT4 [4] was 0.00024 µM. For the same molecule, the CC50 in the data set on MT4 [5] amounted to 113 µM.
The corresponding values for `CCOP(=O)(OCC1C=CC(n2cc(C)c(=O)[nH]c2=O)O1)C(=O)NC` (stereo not drawn) are 0.27 µM, 15 h, 6592, 0.013 µM and 85.7 µM.
For the molecule `CCOC(=O)CP(=O)(OCC1C=CC(n2cc(C)c(=O)[nH]c2=O)O1)OC1CCCCC1` (stereo not drawn), the IS in the data set on MT4 [3] is less than 13. For the same molecule, the IC50 in the data set with MT4 [4] was more than 10 µM. Besides, the CC50 with MT4 [5] is 131 µM.
In the data set with MT4 [1], `CCOP(=O)(CC(N)=O)OCC1C=CC(n2cc(C)c(=O)[nH]c2=O)O1` (stereo not drawn) gave an ID90 of 18.8 µM. The half-life in data set [2] and in data set [6] was more than 24 h in each case. In addition, in the data set on MT4 [3], the IS is on record as 49.6. The IC50 in the data set on MT4 [4] amounted to 5.4 µM. Also, the CC50 with MT4 [5] was 268 µM.
In the data set with MT4 [1], `Cc1cn([C@H]2C[C@H](N=[N+]=[N-])[C@@H](CO)O2)c(=O)[nH]c1=O` [ZIDOVUDINE] came in with an ID90 of 0.75 µM. Besides, the IS with MT4 [3] is recorded as 11029. Moreover, the IC50 in the data set with MT4 [4] amounted to 0.017 µM. Moreover, in the data set with MT4 [5], the CC50 turned out to be 188 µM.
With `CCOP(=O)(OCC1C=CC(n2cc(C)c(=O)[nH]c2=O)O1)C(N)=O` (stereo not drawn), the ID90 with MT4 [1] was 7.21 µM. Besides, the half-life is 7 h in data set [2] and 0.35 h in data set [6]. In addition, the IS in the data set on MT4 [3] amounted to 7143. Moreover, the IC50 in the data set on MT4 [4] turned out to be 0.03 µM. Moreover, the CC50 with MT4 [5] worked out at 214 µM.
For the molecule `CCOP(=O)(OCC1C=CC(n2cc(C)c(=O)[nH]c2=O)O1)C(=O)NCCc1ccccc1` (stereo not drawn), the half-life in data set [2] was more than 20 h. Further, the IS in the data set with MT4 [3] amounted to 1555. In the data set on MT4 [4], the IC50 was found to be 0.043 µM. Moreover, the CC50 with MT4 [5] amounted to 66.9 µM.
The molecule `CCOC(=O)P(=O)(OCC)OCC1C=CC(n2cc(C)c(=O)[nH]c2=O)O1` (stereo not drawn) yielded an ID90 with MT4 [1] of 21.7 µM. In data set [2], the half-life was 0.5 h. Besides, the IS with MT4 [3] came to 591. In addition, the IC50 with MT4 [4] was 0.23 µM. In the data set with MT4 [5], the CC50 is 136 µM.
As to `CCOC(=O)CP(=O)(OCC)OCC1OC(n2cc(C)c(=O)[nH]c2=O)CC1N=[N+]=[N-]` (stereo not drawn), in the data set on MT4 [3], the IS is recorded as more than 974. Besides, in the data set on MT4 [4], the IC50 came out at 0.23 µM. Besides, in the data set on MT4 [5], the CC50 was more than 224 µM.
